Measurements of several laboratories.
TMEM97: Sigma intracellular receptor 2 (TMEM97, Homo sapiens, UniProt Q5BJF2)
CASP7: Caspase-7 (CASP7, Homo sapiens, UniProt P55210)
Prostate-specific antigen: Prostate-specific antigen (Homo sapiens, UniProt P07288)
SIGMAR1: Sigma non-opioid intracellular receptor 1 (SIGMAR1, Cavia porcellus, UniProt Q60492)
ADRA1D: Alpha-1D adrenergic receptor (ADRA1D, Homo sapiens, UniProt P25100)
lecB: Fucose-binding lectin PA-IIL (lecB, Pseudomonas aeruginosa, UniProt Q9HYN5)

COc1ccc(CO[C@H]2CCCN(Cc3cccc(C)c3)C2)cc1F — Ki (TMEM97; ligand displacement; radioligand; cell membranes): 40 nM
O=c1c(O)c(-c2ccc(O)c(O)c2)oc2cc(O)cc(O)c12 — Ki (CASP7; enzyme activity; inhibitor; fluorescence): > 300000 nM
CCCC[C@H](NC(=O)[C@H](CCC(N)=O)NC(=O)[C@H](CO)NC(=O)CCCCCN)C(=O)N[C@@H](CCCBr)B(O)O — Ki (Prostate-specific antigen; enzyme activity; inhibitor; fluorescence; pH 7.8): 302 nM
CN(Cc1ccc(NC(=O)C2=Cc3cc(-c4ccc(OCCCCCF)cc4)ccc3CCC2)cc1)C1CCOCC1 — Ki (SIGMAR1; ligand displacement; radioligand): 320 nM
CCCC[C@H](NC(=O)[C@H](CCC(N)=O)NC(=O)[C@H](CO)NC(=O)[C@H](CO)NC(=O)CCCCCN)C(=O)N[C@@H](CC(C)C)B(O)O — Ki (Prostate-specific antigen; enzyme activity; inhibitor; fluorescence; pH 7.8): 43.1 nM
Cc1cc(Oc2nccc3ccsc23)ccc1-c1c(C)c(=O)[nH]c(=O)n1C — Ki (Muscarinic acetylcholine receptor M3 (CHRM3, Homo sapiens, UniProt P20309); ligand displacement; radioligand): 4600 nM
CCCC[C@H](NC(=O)[C@H](CCC(N)=O)NC(=O)[C@H](CO)NC(=O)[C@H](Cc1ccccc1)NC(=O)CCCCCN)C(=O)N[C@@H](CCCBr)B(O)O — Ki (Prostate-specific antigen; enzyme activity; inhibitor; fluorescence; pH 7.8): 72.3 nM
COc1ccccc1N1CCN(CCCCN2CCc3ccccc3C2=O)CC1 — Ki (ADRA1D; ligand displacement; radioligand): 14.2 nM
O=c1cc(-c2ccc(O)c(O)c2)oc2cc(O)cc(O)c12 — Ki (CASP7; enzyme activity; inhibitor; fluorescence): 130000 nM
O=C(c1ccccc1)c1ccc(CNCCCN2C(=O)c3ccccc3C2=O)cc1 — Ki (TMEM97; ligand displacement; radioligand; cell membranes): > 10000 nM
CCCC[C@H](NC(=O)[C@H](CCC(N)=O)NC(=O)[C@H](CO)NC(=O)CCCCCN)C(=O)N[C@@H](Cc1ccccc1)B(O)O — Ki (Prostate-specific antigen; enzyme activity; inhibitor; fluorescence; pH 7.8): 22 nM
C#CCNCCCN1CCN(CCCNC(=O)c2ccc(C(=O)c3ccc([N+](=O)[O-])cc3)cc2)CC1 — Ki (TMEM97; ligand displacement; radioligand; cell membranes): 60.1 nM
CCCn1nc(C(=O)N2CCCCC2)c2c1CCC(NCCc1ccncc1)C2 (stereo not shown) — Ki (TMEM97; ligand displacement; radioligand): > 10000 nM
C[C@@H]1O[C@H](CNS(=O)(=O)c2ccc(CCn3cc(CCN4CCN(c5cc6c(cc5F)c(=O)c(C(=O)O)cn6C5CC5)CC4)nn3)s2)[C@@H](O)[C@H](O)[C@@H]1O — Ki (lecB; ligand displacement; FP): 890 nM
CCCn1nc(C(=O)N2CCCCC2)c2c1CCC(NCCCNC)C2 (stereo not shown) — Ki (TMEM97; ligand displacement; radioligand): 1990 nM
O=C(CCCCC1SC[C@@H]2NC(=O)N[C@H]12)NCCCN(CCCN1CCN(C2CCCCC2)CC1)CC(=O)Nc1ccc(C(=O)c2ccccc2)cc1 (stereo in doubt) — Ki (TMEM97; ligand displacement; radioligand; cell membranes): 87 nM
C[C@@H]1O[C@H](CNS(=O)(=O)c2ccc(CCn3cc(CN4CCN(c5cc6c(cc5F)c(=O)c(C(=O)O)cn6C5CC5)CC4)nn3)s2)[C@@H](O)[C@H](O)[C@@H]1O — Ki (lecB; ligand displacement; FP): 820 nM
O=C(NCCN1CCCCC1)c1cc(Br)ccc1OCCCF — Ki (SIGMAR1; ligand displacement; radioligand; cell membranes): 52.9 nM
CCCC[C@H](NC(=O)[C@H](CCC(N)=O)NC(=O)[C@H](CO)NC(=O)[C@H](Cc1ccccc1)NC(=O)CCCCCNC(=O)c1ccc(I)cc1)C(=O)N[C@@H](CCCBr)B(O)O — Ki (Prostate-specific antigen; enzyme activity; inhibitor; fluorescence; pH 7.8): 64.4 nM
CCCCN1CCC(COC(=O)c2ccc(N)c(OCF)c2)CC1 — Ki (ADRA1D; cell-free assay; radioligand): > 10000 nM
C#CCN(CCCN1CCN(C2CCCCC2)CC1)c1ccc(C(=O)c2ccccc2)cc1 — Ki (TMEM97; ligand displacement; radioligand; cell membranes): 77.7 nM
CNc1nc(C#Cc2ccc(Cl)s2)nc2c1ncn2[C@H]1[C@H](O)[C@H](O)[C@]2(C(=O)OC)C[C@H]12 — Ki (SIGMAR1; ligand displacement; radioligand): 8730 nM
O=C(NCCN1CCCCC1)c1ccc(OCCCF)c(Br)c1 — Ki (SIGMAR1; ligand displacement; radioligand; cell membranes): 23.3 nM
CCCC[C@H](NC(=O)[C@H](CCC(N)=O)NC(=O)[C@H](CO)NC(=O)[C@H](Cc1ccccc1)NC(=O)CCCCCN)C(=O)N[C@@H](Cc1ccccc1)B(O)O — Ki (Prostate-specific antigen; enzyme activity; inhibitor; fluorescence; pH 7.8): 61.5 nM
CCCn1nc(C(=O)N2CCCCC2)c2c1CCC(Nc1ccc(Oc3ccccc3)cc1)C2 (stereo not shown) — Ki (TMEM97; ligand displacement; radioligand): 310 nM
CCCC[C@H](NC(=O)[C@H](CCC(N)=O)NC(=O)[C@H](CO)NC(=O)C[C@@H](Cc1ccc2ccccc2c1)NC(=O)CCCCCN)C(=O)N[C@@H](Cc1ccccc1)B(O)O — Ki (Prostate-specific antigen; enzyme activity; inhibitor; fluorescence; pH 7.8): 229 nM
COc1ccc2c(c1)C(=O)N(CCN1CCN(c3ccccc3OC)CC1)C2 — Ki (ADRA1D; ligand displacement; radioligand): 12.4 nM
CC(C)(C)Oc1cc(CCC(C)(C)N2Cc3ccc(S(C)(=O)=O)cc3C2)ccc1O — Ki (TMEM97; ligand displacement; radioligand; cell membranes): 8.5 nM
CN(Cc1ccc(NC(=O)C2=Cc3cc(-c4ccc(OCCCF)cc4)ccc3CCC2)cc1)C1CCOCC1 — Ki (SIGMAR1; ligand displacement; radioligand): 1000 nM
O=C1c2ccccc2CCCN1CCCCN1CCN(c2ccccn2)CC1 — Ki (ADRA1D; ligand displacement; radioligand): 980 nM
O[C@@H]1[C@H](O)[C@@H]2C[C@@H]2[C@H]1n1cnc2c(NCc3cccc(Cl)c3)nc(C#Cc3ccccc3)nc21 — Ki (SIGMAR1; ligand displacement; radioligand): 7660 nM
